Measurements pooled from the literature.
Compare with care: the assays were run in different laboratories.
ALK C1156Y: ALK tyrosine kinase receptor (ALK, Homo sapiens, UniProt Q9UM73, C1156Y)
ALK: ALK tyrosine kinase receptor (ALK, Homo sapiens, UniProt Q9UM73)
ALK L1196M: ALK tyrosine kinase receptor (ALK, Homo sapiens, UniProt Q9UM73, L1196M)

C1=C/COCc2cc(ccc2OCCN2CCCC2)Nc2nccc(n2)-c2cccc(c2)COC/1  remaining binding (ALK C1156Y; binding; 0.1 µM): 97%
CS(=O)(=NC#N)c1ccccc1Nc1nc(Nc2ccc(CO)nc2)ncc1Cl (centres unmarked)  remaining activity (ALK; enzyme activity; inhibitor; radiometric; 1 µM): 23.4%
CO[C@@H]1[C@H](N(C)C(=O)c2ccccc2)C[C@H]2O[C@]1(C)n1c3ccccc3c3c4c(c5c6ccccc6n2c5c31)C(=O)NC4  inhibition (ALK; enzyme activity; inhibitor; 1 µM): 54%
CN1CCN(C(=O)c2ccc(NC(=O)Nc3ccc(N(C)c4ccnc(Nc5ccc(CS(C)(=O)=O)cc5)n4)cc3)cc2)CC1  remaining binding (ALK L1196M; binding; 1 µM): 83%
N#Cc1ccc(NC(=O)Nc2ccccc2)cc1  remaining binding (ALK; cell-free assay; competition with immobilised ligand; 25 µM): 76%
CS(=O)(=O)c1ccccc1Nc1nc(Nc2ccnc(CO)c2)ncc1Cl  remaining activity (ALK; enzyme activity; inhibitor; radiometric; 1 µM): 10.2%
C=CC(=O)N1CCC([C@@H]2CCNc3c(C(N)=O)c(-c4ccc(Oc5ccccc5)cc4)nn32)CC1  inhibition (ALK L1196M; cell-free assay; 1 µM): 19%
COc1ccc2oc(-c3ccc4nc(N)oc4c3)c/c(=N\c3ccccc3NC(=O)CCN)c2c1  remaining binding (ALK; binding; 1 µM): 106%
CCCCC(=O)Nc1ccc(-c2ccc3ncn(CCC)c(=O)c3c2)cn1  remaining binding (ALK C1156Y; binding; competition with immobilised ligand; 0.5 µM): 100%
Cc1ccc(NC(=O)c2ccnc(C(F)(F)F)c2)cc1-c1cc(OCCO)nc(N2CCOCC2)c1  remaining binding (ALK C1156Y; binding; 1 µM): 100%
CNC(=O)c1ccccc1Nc1nc(Nc2ccc(CO)cc2)ncc1Cl  remaining activity (ALK; enzyme activity; inhibitor; radiometric; 1 µM): 1.07%
COc1ccc2[nH]c3c4[nH]c5ccc(OC)cc5c4c4c(c3c2c1)C(=O)NC4=O  remaining binding (ALK L1196M; binding; 1 µM): 70%
C#Cc1cnc(Nc2ccc(CO)nc2)nc1Nc1ccccc1S(C)(=O)=NC#N (centres unmarked)  remaining activity (ALK; enzyme activity; inhibitor; radiometric; 1 µM): 18.9%
CC#CC(=O)N1CCC[C@H]1c1nc(-c2ccc(C(=O)Nc3ccccn3)cc2)c2c(N)nccn12  inhibition (ALK C1156Y; enzyme activity; inhibitor; 1 µM): 0%
